For 11 compounds, IC50 and Adhesion results are on record in ChEMBL document CHEMBL1134773, “Design and synthesis of potent and selective alpha(4)beta(7) integrin antagonists” (J Med Chem, 2001).

Structures are written as SMILES.

The target in one assay is T1, Integrin alpha-4/beta-7 (Homo sapiens, UniProt P13612+P26010).
T1 sequence (P13612 whole entry): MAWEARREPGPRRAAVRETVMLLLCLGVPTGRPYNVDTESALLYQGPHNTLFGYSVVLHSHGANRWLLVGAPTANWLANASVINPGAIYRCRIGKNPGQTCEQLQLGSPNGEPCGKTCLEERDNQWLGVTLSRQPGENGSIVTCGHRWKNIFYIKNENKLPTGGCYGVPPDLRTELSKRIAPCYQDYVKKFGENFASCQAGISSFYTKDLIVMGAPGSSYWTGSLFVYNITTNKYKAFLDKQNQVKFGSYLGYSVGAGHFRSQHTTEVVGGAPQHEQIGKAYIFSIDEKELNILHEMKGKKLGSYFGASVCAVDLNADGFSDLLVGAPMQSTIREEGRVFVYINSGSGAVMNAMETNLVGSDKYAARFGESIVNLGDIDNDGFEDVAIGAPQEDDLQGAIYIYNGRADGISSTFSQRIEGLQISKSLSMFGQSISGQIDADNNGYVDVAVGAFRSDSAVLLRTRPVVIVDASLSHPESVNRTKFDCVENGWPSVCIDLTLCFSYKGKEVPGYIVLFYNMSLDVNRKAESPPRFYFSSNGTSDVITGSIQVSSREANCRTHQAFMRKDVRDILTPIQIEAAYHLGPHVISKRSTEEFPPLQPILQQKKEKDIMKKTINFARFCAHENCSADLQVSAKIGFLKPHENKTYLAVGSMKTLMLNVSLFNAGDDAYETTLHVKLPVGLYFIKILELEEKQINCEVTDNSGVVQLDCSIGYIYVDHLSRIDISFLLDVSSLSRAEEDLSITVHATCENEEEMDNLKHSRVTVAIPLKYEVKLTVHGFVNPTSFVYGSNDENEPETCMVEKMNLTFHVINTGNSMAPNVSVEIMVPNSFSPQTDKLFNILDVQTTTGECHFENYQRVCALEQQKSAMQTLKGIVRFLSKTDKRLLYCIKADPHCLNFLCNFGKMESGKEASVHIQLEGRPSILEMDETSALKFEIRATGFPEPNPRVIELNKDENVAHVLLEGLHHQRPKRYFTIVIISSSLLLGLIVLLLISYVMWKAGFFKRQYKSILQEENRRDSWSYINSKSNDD
T1 sequence (P26010 whole entry): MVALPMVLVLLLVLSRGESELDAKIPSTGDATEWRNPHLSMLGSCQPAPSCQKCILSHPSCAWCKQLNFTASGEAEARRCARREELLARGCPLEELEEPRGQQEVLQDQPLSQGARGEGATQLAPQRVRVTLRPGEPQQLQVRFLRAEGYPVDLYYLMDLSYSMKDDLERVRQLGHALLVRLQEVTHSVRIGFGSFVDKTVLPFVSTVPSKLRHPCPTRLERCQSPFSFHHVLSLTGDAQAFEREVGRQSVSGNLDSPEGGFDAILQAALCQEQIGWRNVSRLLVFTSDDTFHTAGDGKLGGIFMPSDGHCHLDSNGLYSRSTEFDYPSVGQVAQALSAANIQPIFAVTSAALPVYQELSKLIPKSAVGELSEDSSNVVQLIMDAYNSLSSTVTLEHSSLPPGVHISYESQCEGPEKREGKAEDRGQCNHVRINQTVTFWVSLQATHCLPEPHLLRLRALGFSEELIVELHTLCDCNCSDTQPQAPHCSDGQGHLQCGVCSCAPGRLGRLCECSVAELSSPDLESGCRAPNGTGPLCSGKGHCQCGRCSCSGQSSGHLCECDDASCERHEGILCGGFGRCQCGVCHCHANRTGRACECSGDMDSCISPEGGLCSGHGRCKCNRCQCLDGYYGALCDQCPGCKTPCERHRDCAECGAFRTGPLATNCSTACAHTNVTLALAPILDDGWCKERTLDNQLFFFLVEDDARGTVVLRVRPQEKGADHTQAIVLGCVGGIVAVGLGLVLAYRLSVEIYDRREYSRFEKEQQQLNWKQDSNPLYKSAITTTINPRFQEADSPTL
Nature of the assay: Inhibition of alpha-4-beta-7/MAdCAM interactions. The assay is classed as protein-complex assay. The gist of the method:
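Plates carried anti-human IgG capture antibody, then 100 ng MAdCAM-Ig (30 min, room temperature), then were blocked 1 h at 37 °C. H33342-labelled 38-β7 cells (8×10^5/mL, Ca2+/Mg2+ 1.0 mM) were preincubated 10 min at 37 °C with peptide. They adhered 30 min at 37 °C, and unbound cells were spun off inversely at 50g. Values are mean ± SD of ≥3 experiments.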

Assay [1] deals with Integrin alpha-4/beta-1 (Homo sapiens) (UniProt P05556+P13612). In words: Inhibition of alpha4-beta1 lymphoma cell binding to CHO-VCAM-1 cells. The assay is classed as cell-based.
The target of assay [2] is T2, Integrin alpha-4/beta-7 (Homo sapiens) (UniProt P13612+P26010). Nature of the assay: Ability to inhibit adhesion of alpha4-beta7 integrin expressing 38-beta7 lymphoma cells to chinese hamster ovary (CHO) cells stably transfected with MAdCAM-1. Format: cell-based. In a few lines: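 38-β7 lymphoma cells (α4β7+) labelled 30 min at 37 °C with 12 μg/mL H33342, then 8×10^5/mL in buffer with 1.0 mM Ca2+/Mg2+. Preincubated 10 min at 37 °C with peptide at 1 mg/mL final. Allowed to adhere 30 min at 37 °C to confluent MAdCAM-1-transfected CHO monolayers (seeded 24 h before). Nonadherent cells removed by inverse centrifugation. Result given as % of medium control, mean of two experiments.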

Assay [3] has as its target T2, Integrin alpha-4/beta-7 (Homo sapiens). In words: Inhibition of alpha4-beta7 lymphoma cell binding to CHO-VCAM-1 cells. The assay is classed as cell-based.
In a further assay the test system is PBL. In words: Effect on human PBL cell binding to Laminin. The assay is classed as cell-based. The gist of the method: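 Human PBL labelled with H33342 (12 μg/mL, 30 min, 37 °C), resuspended at 8×10^5/mL with 1.0 mM Ca2+ and Mg2+. Peptides at 1 mg/mL final were preincubated with the cells for 10 min at 37 °C. Cells then adhered 30 min at 37 °C to plates coated 16 h at 4 °C with 2 μg/well laminin (pH 9.4 carbonate). Read-out is % of medium control, mean ± SD of ≥3 experiments.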

In general, IC50 refers to the concentration that inhibits the measured activity by half. Low values mean greater potency in that assay, high ones weaker potency in that assay.

On Integrin alpha-4/beta-7, `CC(C)C[C@H](NC(=O)c1cc2ccccc2cn1)C(=O)N[C@@H](CC(=O)O)C(=O)N[C@H](C(N)=O)[C@@H](C)O` returned an IC50 of 465 µM.

Regarding `CSCC[C@@H]1NC(=O)[C@H]2CCCN2C(=O)[C@H](CC(=O)O)NC(=O)[C@H]([C@@H](C)O)NC(=O)[C@H](CC(=O)O)NC(=O)[C@H](CC(C)C)NC1=O`, at Integrin alpha-4/beta-7, the IC50 was determined as 317 µM.

On to `CC(C)C[C@@H]1NC(=O)[C@H](Cc2ccc(O)cc2)NC(=O)[C@H]2CCCN2C(=O)[C@H](CC(=O)O)NC(=O)[C@H]([C@@H](C)O)NC(=O)[C@H](CC(=O)O)NC1=O`, for which, on Integrin alpha-4/beta-7, the IC50 amounted to 308 µM.

On Integrin alpha-4/beta-7, `CC(C)C[C@@H]1NC(=O)[C@H](Cc2c[nH]cn2)NC(=O)[C@H]2CCCN2C(=O)[C@H](CC(=O)O)NC(=O)[C@H]([C@@H](C)O)NC(=O)[C@H](CC(=O)O)NC1=O` showed an IC50 of 301 µM. This IC50 and that of the compound before are within 1.5-fold of each other.

`CC(C)C[C@@H]1NC(=O)[C@@H](Cc2ccccc2)NC(=O)[C@H]2CCCN2C(=O)[C@@H](CC(=O)O)NC(=O)[C@H]([C@@H](C)O)NC(=O)[C@@H](CC(=O)O)NC1=O`: the Adhesion was determined as 72% in assay [1], 3% in assay [2], 38% in assay [3] and 95% in the assay with PBL.

With `CC(C)C[C@@H]1NC(=O)[C@@H](Cc2ccc(O)cc2)NC(=O)[C@H]2CCCN2C(=O)[C@@H](CC(=O)O)NC(=O)[C@H]([C@@H](C)O)NC(=O)[C@@H](CC(=O)O)NC1=O`, the Adhesion in assay [1] came out at 78%; in assay [2] it was 3%; in assay [3], 37%; in the assay on PBL, 111%.

Regarding `CSCC[C@H]1NC(=O)[C@H]2CCCN2C(=O)[C@@H](CC(=O)O)NC(=O)[C@H]([C@@H](C)O)NC(=O)[C@@H](CC(=O)O)NC(=O)[C@H](CC(C)C)NC1=O`, the Adhesion was 108% in assay [1], 15% in assay [2], 36% in assay [3] and 102% in the assay on PBL.

Consider `CC(C)C[C@@H]1NC(=O)[C@@H](Cc2c[nH]cn2)NC(=O)[C@H]2CCCN2C(=O)[C@@H](CC(=O)O)NC(=O)[C@H]([C@@H](C)O)NC(=O)[C@@H](CC(=O)O)NC1=O`, for which the Adhesion in assay [1] came to 74%; in assay [2], 9%; in assay [3], 27%; in the assay with PBL it was 114%.

Regarding `CC(C)C[C@@H]1NC(=O)[C@H](Cc2ccccc2)NC(=O)[C@H]2CCCN2C(=O)[C@H](CC(=O)O)NC(=O)[C@H]([C@@H](C)O)NC(=O)[C@H](CC(=O)O)NC1=O`, on Integrin alpha-4/beta-7, the IC50 stood at 163 µM.

At Integrin alpha-4/beta-7, `CC(C)C[C@@H]1NC(=O)[C@H](Cc2ccccc2)NC(=O)[C@H]2CCCN2C(=O)[C@H](C)NC(=O)[C@H]([C@@H](C)O)NC(=O)[C@H](CC(=O)O)NC1=O` had an IC50 of 292 µM. This IC50 is about 1.8-fold higher than that of the compound before.

Take `CC(C)C[C@@H]1NC(=O)[C@@H](Cc2ccccc2)NC(=O)[C@H]2CCCN2C(=O)[C@@H](C)NC(=O)[C@H]([C@@H](C)O)NC(=O)[C@@H](CC(=O)O)NC1=O`: the Adhesion in assay [1] was determined as 109%; in assay [2], 7%; in assay [3] it was 36%.
